The test system of data set [1] is Streptococcus pyogenes. Kind of data set: In vivo effective dose given perorally to mice infected with Streptococcus pyogenes C 203. Type of data set: functional. To be noted: po. The gist of the method:
(§1)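 Mice (five per treatment group, five groups) infected intraperitoneally with about 10⁵ cells of Strep. pyogenes C 203, about 100× the LD50. ED50 (mg/kg) was calculated from the percentage of mice surviving at each dose on day 7.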

Data set [2] deals with Streptococcus pyogenes. Kind of data set: Subcutaneously administration into mice infected with Streptococcus pyogenes C 203. It is filed as functional. The following applies: sc. The gist of the method:
as §1

The test system of data set [3] is Staphylococcus sp. Kind of data set: Minimum inhibitory concentration of compound against 16 different strains of staphylococcus species. It is filed as functional. Put shortly: (§2)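 Agar dilution on Iso-Sensitest agar against clinical coagulase-negative staphylococcal isolates, including methicillin-resistant strains. Final inoculum about 10⁴ cfu/mL.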
Data set [4] deals with Staphylococcus epidermidis. Kind of data set: In vitro minimum inhibitory concentration against Staphylococcus epidermis ATCC 12228. It is filed as functional.
Data set [5] concerns Staphylococcus epidermidis. The data set can be described thus: Minimum inhibitory concentration of compound against 12 strains of Staphylococcus epidermidis. Type of data set: functional. Put shortly:
as §2

The subject of data set [6] is Staphylococcus epidermidis. Kind of data set: 50 percent Minimum inhibitory concentration of compound against 12 strains of Staphylococcus epidermidis. It is filed as functional. Put shortly: as §2
Data set [7] concerns Staphylococcus epidermidis. The data set can be described thus: 90 percent Minimum inhibitory concentration of compound against 12 strains of Staphylococcus epidermidis. Type of data set: functional. The gist of the method: as §2
Data set [8] has as its system Staphylococcus sp. Kind of data set: 50 percent Minimum inhibitory concentration of compound against 16 different strains of staphylococcus species. Type of data set: functional. Put shortly:
as §2

Data set [9] has as its system Staphylococcus sp. Kind of data set: 90 percent Minimum inhibitory concentration of compound against 16 different strains of staphylococcus species. It is filed as functional. Put shortly:
as §2

For data set [10], the system named is Staphylococcus haemolyticus. The data set can be described thus: In vitro minimum inhibitory concentration against Staphylococcus hemolyticus 602 cell line. Type of data set: functional. To be noted: strain 602.
For data set [11], the system named is Staphylococcus aureus. Kind of data set: In vitro minimum inhibitory concentration against Staphylococcus aureus Tour. Type of data set: functional.
In the next data set the test system is Streptococcus pneumoniae. Kind of data set: In vitro minimum inhibitory concentration against Streptococcus pneumoniae UC41. It is filed as functional.
In data set [12] the test system is Staphylococcus haemolyticus. The data set can be described thus: Minimum inhibitory concentration of compound against 8 strains of Staphylococcus hemolyticus. It is filed as functional. The gist of the method: as §2
Data set [13] has as its system Staphylococcus haemolyticus. Kind of data set: 50 percent Minimum inhibitory concentration of compound against 8 strains of Staphylococcus hemolyticus. Type of data set: functional. Put shortly:
as §2

In data set [14] the test system is Staphylococcus haemolyticus. The data set can be described thus: 90 percent Minimum inhibitory concentration of compound against 8 strains of Staphylococcus hemolyticus. It is filed as functional. The gist of the method: as §2
Data set [15] has as its system Streptococcus pyogenes. The data set can be described thus: In vitro minimum inhibitory concentration against Streptococcus pyogenes C 203. Type of data set: functional.
In another data set the test system is Enterococcus faecalis. The data set can be described thus: In vitro minimum inhibitory concentration against Streptococcus faecalis ATCC 7080. Type of data set: functional.
Data set [16] concerns Ac2-L-Lys-D-Ala-D-Ala peptide. Kind of data set: Association constant with Ac2-L-Lys-D-Ala-D-Ala. Put shortly: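 UV difference spectroscopy at 24 ± 2 °C in 4-cm unthermostated cells. Antibiotic was at 30 μM in 10% MeOH in sodium phosphate buffer, pH 9, and titrated with Ac2-L-Lys-D-Ala-D-Ala. ΔA was monitored at 294 nm. Ka was taken from the slope of a Scatchard plot.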

Another data set relates to Bacteria. Kind of data set: Minimum inhibitory concentration of compound against Gram negative bacteria. It is filed as functional.
The test system of data set [17] is Staphylococcus aureus. The data set can be described thus: In vitro minimum inhibitory concentration of compound against Staphylococcus aureus Tour. Type of data set: organism-based.

The values below come from ChEMBL document CHEMBL1124366, “Synthesis and biological properties of N63-carboxamides of teicoplanin antibiotics. Structure-activity relationships” (J Med Chem, 1989).

Values after ≈ are worked out from the molar mass of the structure shown. Some results are limits rather than exact numbers.

Turning to `CCCCC/C=C/CCC(=O)N[C@@H]1[C@H](Oc2c3cc4cc2Oc2ccc(cc2Cl)[C@@H](O[C@@H]2O[C@@H](CO)[C@@H](O)[C@H](O)[C@@H]2NC(C)=O)[C@@H]2NC(=O)[C@H](NC(=O)[C@@H]4NC(=O)[C@H]4NC(=O)[C@@H](Cc5ccc(c(Cl)c5)O3)NC(=O)[C@H](N)c3ccc(O)c(c3)Oc3cc(O)cc4c3)c3ccc(O)c(c3)-c3c(O[C@H]4O[C@H](CO)[C@@H](O)[C@@H](O)[C@@H]4O)cc(O)cc3[C@@H](C(=O)O)NC2=O)O[C@@H](CO)[C@@H](O)[C@@H]1O`, the ED50 (as a rule, the dose at which the effect has come halfway, by size or by number of responders) is 170 mg/kg in the data set with Streptococcus pyogenes [1] and 0.12 mg/kg with Streptococcus pyogenes [2]. Further, the MIC against Staphylococcus sp. [3] turned out to be 0.25 µg/mL (≈ 0.133 µM); in data set [4], 0.25 µg/mL (≈ 0.133 µM); in data set [5], 0.25 µg/mL (≈ 0.133 µM); in data set [10], 4 µg/mL (≈ 2.13 µM); in the data set with Staphylococcus aureus [11], 0.12 µg/mL (≈ 0.0639 µM); in the data set with Streptococcus pneumoniae it was 0.06 µg/mL (≈ 0.032 µM). The MIC was found to be 2 µg/mL (≈ 1.07 µM) in data set [12], 0.06 µg/mL (≈ 0.032 µM) in the data set on Streptococcus pyogenes [15] and 0.12 µg/mL (≈ 0.0639 µM) against Enterococcus faecalis. The MIC50 (usually an inhibitory concentration at the 50% level, which refers to growth in some studies and to a panel of isolates in others) in data set [6] amounted to 0.5 µg/mL (≈ 0.266 µM); against Staphylococcus sp. [8], 1 µg/mL (≈ 0.533 µM); in data set [13], 16 µg/mL (≈ 8.52 µM). Besides, the MIC90 (in general, the lowest concentration that inhibits either 90% of growth or 90% of the strains tested, depending on the study) was 2 µg/mL (≈ 1.07 µM) in [7], 4 µg/mL (≈ 2.13 µM) in the data set with Staphylococcus sp. [9] and 32 µg/mL (≈ 17 µM) in [14].

As for `CC(=O)N[C@@H]1[C@H](O[C@@H]2c3ccc(c(Cl)c3)Oc3cc4cc(c3O)Oc3ccc(cc3Cl)C[C@H]3NC(=O)[C@H](N)c5ccc(O)c(c5)Oc5cc(O)cc(c5)[C@H](NC3=O)C(=O)N[C@H]4C(=O)N[C@H]3C(=O)N[C@@H]2C(=O)N[C@H](C(=O)N2CCSCC2)c2cc(O)cc(O[C@H]4O[C@H](CO)[C@@H](O)[C@@H](O)[C@@H]4O)c2-c2cc3ccc2O)O[C@@H](CO)[C@@H](O)[C@@H]1O`, the Ka in data set [16] was 120000 M⁻¹. For the same molecule, the MIC in the data set with Bacteria was over 128 µg/mL; in data set [4], 0.12 µg/mL (≈ 0.0728 µM); in the data set on Staphylococcus aureus [11], 0.5 µg/mL (≈ 0.303 µM); against Streptococcus pneumoniae, 0.5 µg/mL (≈ 0.303 µM); in the data set on Streptococcus pyogenes [15] it was 0.5 µg/mL (≈ 0.303 µM); in the data set on Enterococcus faecalis, 2 µg/mL (≈ 1.21 µM). For the same molecule, the ED50 in the data set on Streptococcus pyogenes [2] was 1.6 mg/kg.

For `CC(=O)N[C@@H]1[C@H](O[C@@H]2c3ccc(c(Cl)c3)Oc3cc4cc(c3O[C@@H]3O[C@@H](CO)[C@@H](O)[C@H](O)[C@@H]3NC(=O)CCCCCCC(C)C)Oc3ccc(cc3Cl)C[C@H]3NC(=O)[C@H](N)c5ccc(O)c(c5)Oc5cc(O)cc(c5)[C@H](NC3=O)C(=O)N[C@H]4C(=O)N[C@H]3C(=O)N[C@@H]2C(=O)N[C@H](C(=O)NCCCN(C)C)c2cc(O)cc(O[C@H]4O[C@H](CO)[C@@H](O)[C@@H](O)[C@@H]4O)c2-c2cc3ccc2O)O[C@@H](CO)[C@@H](O)[C@@H]1O`, the results for the ED50 in the data set on Streptococcus pyogenes [1] and in the data set on Streptococcus pyogenes [2] were 70.7 mg/kg and 0.05 mg/kg, respectively. Also, the MIC against Staphylococcus sp. [3] worked out at 0.25 µg/mL (≈ 0.127 µM); in data set [4] it was 0.06 µg/mL (≈ 0.0306 µM); in data set [5] it was 0.125 µg/mL (≈ 0.0637 µM); in [10], 0.12 µg/mL (≈ 0.0611 µM); in the data set with Staphylococcus aureus [11], 0.12 µg/mL (≈ 0.0611 µM); against Streptococcus pneumoniae, 0.06 µg/mL (≈ 0.0306 µM). Also, the MIC in [12] was 1 µg/mL (≈ 0.509 µM); in the data set with Streptococcus pyogenes [15] it was 0.06 µg/mL (≈ 0.0306 µM); against Enterococcus faecalis it was 0.12 µg/mL (≈ 0.0611 µM). The MIC50 came out at 0.25 µg/mL (≈ 0.127 µM) in data set [6], 0.5 µg/mL (≈ 0.255 µM) with Staphylococcus sp. [8] and 1 µg/mL (≈ 0.509 µM) in data set [13]. Further, the results for the MIC90 (in data set [7]; with Staphylococcus sp. [9]; in data set [14]) were 1 µg/mL (≈ 0.509 µM), 1 µg/mL (≈ 0.509 µM) and 2 µg/mL (≈ 1.02 µM), respectively.

As to `CC(=O)N[C@@H]1[C@H](O[C@@H]2c3ccc(c(Cl)c3)Oc3cc4cc(c3O)Oc3ccc(cc3Cl)C[C@H]3NC(=O)[C@H](N)c5ccc(O)c(c5)Oc5cc(O)cc(c5)[C@H](NC3=O)C(=O)N[C@H]4C(=O)N[C@H]3C(=O)N[C@@H]2C(=O)N[C@H](C(=O)O)c2cc(O)cc(O[C@H]4O[C@H](CO)[C@@H](O)[C@@H](O)[C@@H]4O)c2-c2cc3ccc2O)O[C@@H](CO)[C@@H](O)[C@@H]1O`, the MIC against Bacteria is over 128 µg/mL; in data set [4] it was 0.25 µg/mL (≈ 0.16 µM); against Staphylococcus aureus [11] it was 0.25 µg/mL (≈ 0.16 µM); against Streptococcus pneumoniae it was 0.5 µg/mL (≈ 0.32 µM); against Streptococcus pyogenes [15], 0.12 µg/mL (≈ 0.0767 µM); in the data set with Enterococcus faecalis it was 0.5 µg/mL (≈ 0.32 µM). It took a dose of 2.64 mg/kg to reach the 50% effect level in the data set with Streptococcus pyogenes [2] (ED50).

For `CC(=O)N[C@@H]1[C@H](O[C@@H]2c3ccc(c(Cl)c3)Oc3cc4cc(c3O)Oc3ccc(cc3Cl)C[C@H]3NC(=O)[C@H](N)c5ccc(O)c(c5)Oc5cc(O)cc(c5)[C@H](NC3=O)C(=O)N[C@H]4C(=O)N[C@H]3C(=O)N[C@@H]2C(=O)N[C@H](C(=O)N2CCN(C)CC2)c2cc(O)cc(O[C@H]4O[C@H](CO)[C@@H](O)[C@@H](O)[C@@H]4O)c2-c2cc3ccc2O)O[C@@H](CO)[C@@H](O)[C@@H]1O`, the Ka in [16] is 100000 M⁻¹. Further, the MIC was over 128 µg/mL with Bacteria; 0.12 µg/mL (≈ 0.0729 µM) in [4]; 0.25 µg/mL (≈ 0.152 µM) against Staphylococcus aureus [11]; 1 µg/mL (≈ 0.607 µM) against Streptococcus pneumoniae; 0.5 µg/mL (≈ 0.304 µM) against Streptococcus pyogenes [15]; 2 µg/mL (≈ 1.21 µM) against Enterococcus faecalis. In addition, the 50% effective dose (ED50) with Streptococcus pyogenes [2] was determined as 0.95 mg/kg.

In the case of `CC(=O)N[C@@H]1[C@H](O[C@@H]2c3ccc(c(Cl)c3)Oc3cc4cc(c3O[C@@H]3O[C@@H](CO)[C@@H](O)[C@H](O)[C@@H]3NC(=O)CCCCCCC(C)C)Oc3ccc(cc3Cl)C[C@H]3NC(=O)[C@H](N)c5ccc(O)c(c5)Oc5cc(O)cc(c5)[C@H](NC3=O)C(=O)N[C@H]4C(=O)N[C@H]3C(=O)N[C@@H]2C(=O)N[C@H](C(=O)NC2CCN(Cc4ccccc4)CC2)c2cc(O)cc(O[C@H]4O[C@H](CO)[C@@H](O)[C@@H](O)[C@@H]4O)c2-c2cc3ccc2O)O[C@@H](CO)[C@@H](O)[C@@H]1O`, the 50% effective dose (ED50) was over 300 mg/kg in the data set on Streptococcus pyogenes [1] and 0.08 mg/kg in the data set with Streptococcus pyogenes [2]. Further, the MIC in data set [4] is 0.12 µg/mL (≈ 0.0585 µM); in [10], 4 µg/mL (≈ 1.95 µM); against Staphylococcus aureus [17], 0.12 µg/mL (≈ 0.0585 µM); against Streptococcus pneumoniae, 0.06 µg/mL (≈ 0.0292 µM); against Streptococcus pyogenes [15], 0.06 µg/mL (≈ 0.0292 µM); in the data set with Enterococcus faecalis, 0.12 µg/mL (≈ 0.0585 µM).
